# Bioassay records from PubChem BioAssay.
# Most compounds without a hit are left out; they make up all but 2% or so of the library.
# TROY signal inh = inhibitors of TROY-driven NF-kB signaling, primary screen, Q293 LMP1-TROYcd cells, NF-kB luciferase, uHTS | Q293 LMP1-TROYcd NF-kB luciferase reporter, 4 h | 360,000 tested, 0.98% active | inhibition, % at 10 µM;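 active = compounds whose plate-normalised and pattern-corrected inhibition of the luciferase reporter signal at the single screening dose is 50% or more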
# TWEAK Fn14 block = inhibitors of TWEAK-Fn14 signaling, primary screen, luciferase reporter cells, uHTS. 360,000 tested, 2% active. inhibition, % at 10 µM. TWEAK-stimulated Fn14 reporter cells, luciferase luminescence, 8 h; in the data active = inhibition above about 50%
# LGR2 antag = inhibitors of bursicon-induced LGR2 CRE-luciferase signal, primary screen, cell-based, HEK293, CRE-luciferase reporter, bursicon stimulation | Drosophila bursicon receptor LGR2 (rickets) | bursicon-stimulated, 4 h | inhibition, % at 9.99 µM | 380,000 tested, 0.35% active;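 active = drop in luminescence signal, shown as inhibition above about 50% in the replicate tests, limit read from the data, passing the limit was not always enough; inconclusive = probably only some replicates passing the limit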;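 also: agonist challenge used bursicon conditioned medium at about half maximal strength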
# Xi reactivation = activators of inactive X chromosome reactivation, primary screen, imaging, XiGFP fibroblasts, GFP high-content imaging, set 2; XiGFP mouse fibroblasts, % GFP-positive cells imaging, 3 d; cells co-treated with 5-aza-dC sensitizer; scaled so ellipticine positive control = 100%; activation, % at 7.58 µM; 360,000 tested, 0.055% active;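 active = mean normalized replicate activation at least 10% and every replicate at or above 10%; inconclusive = only one of the two criteria met; inactive = mean below 10% and not all replicates reach 10%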;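 also: 0% = median of on-plate neutral control wells and 100% = ellipticine 6 µM median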
#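 System: 68-5-11 XiGFP fibroblast line; Timing: 3 days compound exposure; Compound dosing: one concentration, pinned; Benchmarks: positive control ellipticine, 6 µM final; Buffer or medium: DMEM containing 5-aza-dC.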
# CaV13 ICDI inh = Primary screen for inhibitors of IQ motif and Ca2+-dependent inactivation inhibitor domain binding in CACNA1D, Förster resonance energy transfer in living cells, …. HEK cells, CFP/YFP FRET ICDI-IQ, plate reader, 10 min; percent FRET-ratio fall versus neutral wells. inhibition, % at 12.3 µM. 340,000 tested, 0.098% active. AID 743397;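 active = mean replicate inhibition of at least 30% and at least 1% of replicates passing that level; inconclusive = only one of the two criteria is met; inactive = neither criterion is met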;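 also: 0% = median of the neutral control wells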
# * = called active by the depositor; u = inconclusive; x = not tested or not shown.
SMILES,TROY signal inh,TWEAK Fn14 block,LGR2 antag,Xi reactivation,CaV13 ICDI inh
O=C(Cc1ccccn1)N1CC(=O)N2[C@H](CO)[C@@H](c3ccc(C#CC4CCCC4)cc3)[C@@H]2C1,x,x,-1.6,0.1,x
CC(=O)Nc1ccc2c(c1)C(=O)N(C)[C@@H]1CC[C@@H](CC(=O)NCc3ccccc3)O[C@@H]1CO2,x,x,-16.2,0.1,x
C[C@@H]1CN([C@@H](C)CO)C(=O)Cc2cc(NC(=O)CCN3CCOCC3)ccc2O[C@H]1CN(C)S(=O)(=O)c1cccs1,x,x,17.3,0.0,x
CC(C)(C)N(Cc1ccc2c(c1)OCO2)C(=O)/C=C\S(=O)c1ccccc1 (configuration not stated),27.9,87.5*,58.8*,0.2,-7.8
Cc1ccc(NC(=O)CSc2ncnc3ccccc23)cc1S(=O)(=O)N1CCCCCC1,53.5*,86.5*,41.8,0.1,-5.9
Cn1nnnc1Sc1ncnc2scc(-c3ccccc3Cl)c12,37.7,51.5*,22.1,0.6,-4.4
O=C(O)c1ccc(-n2ncc(Cl)c(Cl)c2=O)cc1,-19.0,11.4,x,x,x
Cc1nc(-c2ccc(C(=O)Nc3cccc(F)c3)cc2)cs1,55.8*,91.9*,60.1*,0.0,-1.8
CCC(=O)N1C[C@@H](C)[C@@H](OC)CN(C)C(=O)c2ccc(NC(=O)c3ccc(F)cc3)cc2OC[C@H]1C,x,x,9.4,0.5,x
Cn1c(C=O)c(-c2ccc3cc[nH]c3c2)c2ccccc21,33.6,65.9*,-2.7,0.0,-10.0
C[C@@H]1CN([C@H](C)CO)C(=O)c2cc(NS(=O)(=O)c3cccs3)ccc2O[C@@H](C)CCCCO[C@@H]1CN(C)S(=O)(=O)c1ccc(F)cc1,x,x,-23.3,-0.5,x
CSc1ccc(/C=C/C(=O)Nc2ccccc2)cc1,42.2,72.3*,76.6*,0.5,7.4
COC(=O)c1ccccc1NC(=O)c1ccc(COc2ccc(C)c(C)c2)o1,x,81.2*,x,x,x
C=C1C(=O)OC2CC1C(OC(C)=O)CC(C)=CCCC(C)=CCCC2(C)O (configuration not stated),38.4,70.7*,x,x,x
O=S(=O)(/C=C/C=C/S(=O)(=O)c1ccccc1)c1ccccc1,46.3,93.1*,45.7,4.0,-5.5
C[C@@H]1CN([C@H](C)CO)C(=O)c2cc(C3=CCCCC3)cnc2O[C@H]1CN(C)C(=O)Cc1cccnc1,x,x,-7.7,0.7,x
N=c1n(Cc2ccccc2)c2ccccc2n1CC(O)COc1ccc(Cl)cc1Cl (configuration not stated),60.0*,28.9,101.3*,0.0,-6.4
C=CCn1c(SCc2ccc(C(=O)O)cc2)nc2sc(C)c(C)c2c1=O,38.7,-1.8,-8.6,0.8,-5.2
COc1ccc(/C=C2\CCC(C3CCCC3)C2=O)cc1 (configuration not stated),26.8,49.4,-54.4,0.0,-20.5
CCC(=O)N1CC2(CCN(S(C)(=O)=O)CC2)c2c(n(C)c3cc(OC)ccc23)[C@@H]1CO,x,x,3.1,0.3,x
CCc1ccc2[nH]c(=O)c(CN(CCCN3CCOCC3)C(=O)Nc3ccccc3)cc2c1,61.9*,18.1,x,x,x
CC(C)(C)SCCNC(=O)c1ccccc1,-53.1,5.7,x,x,-3.3
O=C(C[C@@H]1CC[C@@H]2NC[C@@H](O)COC[C@H]2O1)Nc1ccccc1,x,x,-6.2,0.2,x
Cc1ccc2oc(/N=C(\N)NC(=O)C3CC3)nc2c1,30.9,64.3*,x,0.0,-21.1
O=C(NC1CCN(S(=O)(=O)c2ccccc2C(F)(F)F)CC1)c1ccco1,0.0,56.2*,-20.3,-0.1,-6.9
SMILES,TROY signal inh,TWEAK Fn14 block,LGR2 antag,Xi reactivation,CaV13 ICDI inh
Cc1ccccc1OC1=NS(=O)(=O)c2ccccc21,-11.9,7.5,-5.2,0.4,-4.9
CC1(C)CC(=O)C/C(=N/Nc2nc3ccccc3s2)C1,63.4*,69.3*,3.2,0.4,-2.5
CCc1nc(N)nc(N)c1-c1ccc(N(C)Cc2ccccc2)c([N+](=O)[O-])c1,46.6,67.6*,21.6,0.0,-6.4
CCN1C(=O)[C@@H]2[C@@H](c3ccc(SC4CCCCC4)cc3)N3CCCC[C@@]3(C(=O)OC)[C@@H]2C1=O,63.1*,61.4*,x,0.0,-12.8
CN1CCN(C(=O)C[C@@H]2CC[C@@H](NS(=O)(=O)c3cccc(F)c3)[C@@H](CO)O2)CC1,x,x,-6.6,-0.7,x
CCc1ccc(-c2cn3nc(C)c(C)nc3n2)cc1,15.8,59.6*,x,x,-4.0
CC[n+]1c(/C=C2/C=C(C)CC(C)C2)sc2ccccc21 (configuration not stated),19.3,22.0,8.2,0.2,-5.4
CC(C)(C)c1ccc(-c2nnc3sc(-c4ccccn4)nn23)cc1,71.9*,73.9*,14.1,0.2,-10.3
COc1ccc(Nc2nc3ccc(C)cc3cc2C#N)c(OC)c1,-21.2,84.6*,x,0.2,-15.3
COC(=O)C[C@H]1CC[C@@H]2[C@@H](COc3ccc(NS(=O)(=O)c4ccc(C)cc4)cc3C(=O)N2C)O1,x,x,-10.1,0.0,x
CN1C(=O)c2cc(NC(=O)c3cccs3)ccc2OC[C@@H]2O[C@@H](CC(=O)NCC3CC3)CC[C@H]21,x,x,1.9,0.0,x
CN(C)c1ccc(/C=C/c2ccc3c4ccccc4ccc3[n+]2-c2ccccc2)cc1,71.9*,74.0*,u,0.2,7.8
COC(=O)Cc1[nH]n(-c2nc3ccccc3s2)c(=O)c1C(C)=Nc1ccc(C)cc1,81.8*,91.2*,53.2*,-0.1,-1.8
CC1CCc2nc(N)c(C#N)c(-c3cccnc3)c2C1 (configuration not stated),54.2*,83.0*,26.8,0.2,-6.1
Cc1ccc(N=Nc2ccc3ccccc3c2O)cc1,77.7*,95.0*,30.1,0.1,-19.8
Nn1c(-c2cccs2)nc2sc3c(c2c1=O)CCCC3,-19.2,29.4,-53.0,x,-5.5
CN(C)CC(=O)Nc1ccc2c(c1)[C@@H]1C[C@H](CC(=O)NCc3ccccc3F)O[C@@H](CO)[C@@H]1O2,x,x,2.7,-0.1,x
O=C(CSc1nc2ccccc2o1)N/N=C/c1ccccc1,-38.8,-22.1,-32.9,0.0,-16.8
CC(C)(C)c1ccc(/C=C/C(=O)Nc2cccnc2)cc1,3.9,-15.0,-99.1,0.0,-19.6
COc1ccc(-n2c(C)cc(C(=O)CSc3ccc(NC(C)=O)cc3)c2C)cc1,-3.8,5.0,-3.7,0.1,-5.3
O=C(COC(=O)c1ccc(Cl)c(S(=O)(=O)N2CCCCCC2)c1)Nc1ccccc1,57.9*,23.1,x,0.5,-2.4
COc1ccc(-c2cc(=O)c3cc(OC)ccc3o2)cc1,6.9,64.5*,2.1,x,x
